These results are taken from paper PMC9540497 (Clinical Pharmacology and Therapeutics, 2022).

Molecules are shown by their SMILES. Like-named read-outs stand apart in the source and are kept apart here.

The format of data set [1] is in vivo, human. The note with it: for AUC(0-inf) / Cmax / Tmax / half-life: female, human, plasma, oral; for AUC(0-inf): AUC0–inf; for AUC(0-inf) / Cmax: mean (CV%); for Tmax: median (minimum, maximum); for half-life: t 1/2, mean (CV%). In a few lines:
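Healthy women received a single oral contraceptive dose (0.03 mg EE, 3 mg DRSP) fed on days 1, 8 and 18, with test compound 600 mg once daily on days 8–23. Blood was drawn predose and at 0.5–120 h postdose. EE and DRSP were measured by validated UHPLC-MS/MS (LLOQ 2.5 pg/mL and 0.5 ng/mL). LS geometric mean ratios (90% CI) of ln Cmax and AUC0–inf came from a mixed model (day fixed, subject random).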

For data set [2], the target named is T1, CYP3A4 (Homo sapiens, UniProt P08684). The note with it: cited from earlier work.
T1 sequence (P08684 whole entry): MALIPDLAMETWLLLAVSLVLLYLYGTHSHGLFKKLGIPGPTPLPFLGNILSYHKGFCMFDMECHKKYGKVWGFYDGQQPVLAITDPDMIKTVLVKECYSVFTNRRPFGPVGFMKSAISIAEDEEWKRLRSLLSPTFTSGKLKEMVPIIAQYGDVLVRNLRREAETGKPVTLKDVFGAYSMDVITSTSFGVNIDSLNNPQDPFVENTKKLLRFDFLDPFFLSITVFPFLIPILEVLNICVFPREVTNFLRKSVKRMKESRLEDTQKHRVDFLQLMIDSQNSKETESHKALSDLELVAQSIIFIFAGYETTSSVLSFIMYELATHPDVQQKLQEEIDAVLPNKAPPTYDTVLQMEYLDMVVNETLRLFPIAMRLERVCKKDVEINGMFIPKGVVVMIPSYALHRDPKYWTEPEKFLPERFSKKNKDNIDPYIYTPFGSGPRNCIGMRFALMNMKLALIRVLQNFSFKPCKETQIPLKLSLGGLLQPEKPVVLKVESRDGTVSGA
Data set [3] addresses T2, SULT1E1 (Homo sapiens, UniProt P49888).
T2 sequence (P49888 1-294): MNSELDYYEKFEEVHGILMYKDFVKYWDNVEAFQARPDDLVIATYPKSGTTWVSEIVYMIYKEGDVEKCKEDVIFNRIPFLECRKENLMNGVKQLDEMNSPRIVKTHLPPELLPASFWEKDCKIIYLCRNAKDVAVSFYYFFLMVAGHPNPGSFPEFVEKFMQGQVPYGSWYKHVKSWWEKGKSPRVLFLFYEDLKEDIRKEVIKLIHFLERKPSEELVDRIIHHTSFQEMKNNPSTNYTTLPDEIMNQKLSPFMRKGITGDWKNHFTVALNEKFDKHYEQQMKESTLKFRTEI
Kind of data set: SULT1E1 in vitro inhibition test. The class given is biochemical. In a few lines:
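Recombinant human SULT1E1 expressed in E. coli was incubated with EE 5 nM as substrate. Test compound was tested at 0.8, 2, 8, 20, 80 and 200 µM, with quercetin 0.5 µM as positive control and a DMSO solvent control. Metabolite formation was read by UHPLC-MS/MS peak area, and activity was expressed relative to solvent control (n = 3). IC50 came from a sigmoidal fit; tentative Ki came from Cheng–Prusoff assuming competitive inhibition and substrate concentration equal to Km.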

The target of data set [4] is T3, UGT1A1 (Homo sapiens, UniProt P22309).
T3 sequence (P22309 26-533): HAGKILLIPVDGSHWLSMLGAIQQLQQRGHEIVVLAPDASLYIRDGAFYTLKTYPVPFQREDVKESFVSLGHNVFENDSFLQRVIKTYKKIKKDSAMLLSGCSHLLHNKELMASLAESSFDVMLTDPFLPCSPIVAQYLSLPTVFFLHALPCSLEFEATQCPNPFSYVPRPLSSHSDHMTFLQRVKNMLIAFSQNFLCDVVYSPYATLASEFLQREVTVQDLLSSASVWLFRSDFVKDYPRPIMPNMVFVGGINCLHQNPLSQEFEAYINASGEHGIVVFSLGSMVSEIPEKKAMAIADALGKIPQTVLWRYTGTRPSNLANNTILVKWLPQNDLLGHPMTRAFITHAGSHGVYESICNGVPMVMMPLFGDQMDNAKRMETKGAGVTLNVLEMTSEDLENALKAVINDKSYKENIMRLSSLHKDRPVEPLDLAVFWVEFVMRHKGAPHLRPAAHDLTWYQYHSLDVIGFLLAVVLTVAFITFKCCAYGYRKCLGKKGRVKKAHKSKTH
In kind it is in vivo. The note with it: 600 mg q.d.; day 18 vs day 1; three subjects.

The target of data set [5] is T2, SULT1E1. The class given is in vivo. The conditions noted are these: 600 mg q.d.; day 18 vs day 1; three subjects. A digest of the protocol: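 Plasma from three subjects, sampled on day 1 (oral contraceptive alone) and day 18 (with test compound 600 mg q.d.), was split into duplicate aliquots. One aliquot was hydrolysed with purified arylsulfatase and the other with genetically modified β-glucuronidase, in 1 M Tris-HCl pH 8.0 buffer (stock), at 50°C for 1 h. Total EE was measured by LC-MS/MS. EE AUClast with and without hydrolysis was computed by linear-up/log-down trapezoids.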

Data set [6] is described as follows: Safety and tolerability. The class given is in vivo, human. The note with it: 600 mg q.d. with oral contraceptive, healthy women. In a few lines: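 Throughout the study in healthy women, TEAEs, serious TEAEs and TEAEs leading to discontinuation were monitored, covering oral contraceptive alone and co-administration with test compound 600 mg q.d. Intensity (mild/moderate) and investigator-judged relatedness were recorded. Clinical laboratory parameters, vital signs and ECG were also assessed.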

Data set [7] addresses T1, CYP3A4. Kind of data set: In vitro CYP3A4 inhibition and induction by ziritaxestat and predictions from it. In kind it is in vitro ADME. The conditions noted are these: data on file.
The target of data set [8] is T1, CYP3A4. The conditions noted are these: in vitro studies; cited from earlier work.
Where [9] appears, read: OC + ziritaxestat 600 mg q.d. (day 8, SD), n = 14.
Where [10] appears, read: OC + ziritaxestat 600 mg q.d. (day 18, MD), n = 13.
Setting [11] is: day 18 test vs. day 1 reference, ziritaxestat 600 mg q.d.

Consider `C[C@]12CCC(=O)C=C1[C@@H]1C[C@@H]1[C@H]1[C@@H]3[C@@H]4C[C@@H]4[C@@]4(CCC(=O)O4)[C@@]3(C)CC[C@@H]12` [Drospirenone, drospirenone], for which, in data set [1] (setting [9]), the AUC(0-inf) (usually the area under the concentration-time curve extrapolated to infinity) was 686 ng·h/mL; the highest concentration (Cmax) (as a rule, the highest concentration seen after dosing) was 21.4 ng/mL; the time of peak concentration (Tmax) (usually the time at which the peak concentration occurs) came out at 2.5 h; the half-life (commonly the time in which the quantity being followed falls by half) was 2680 min. In addition, in data set [1] (setting [10]), the total exposure AUC(0-inf) was 708 ng·h/mL, the peak concentration (Cmax) was determined as 22.6 ng/mL, the Tmax worked out at 4 h and the half-life was 2600 min. In data set [1] (OC alone (day 1), n = 15), this molecule showed an area under the curve AUC(0-inf) of 574 ng·h/mL, a Cmax of 20.7 ng/mL and a half-life of 2340 min.
As to `C#C[C@]1(O)CC[C@H]2[C@@H]3CCc4cc(O)ccc4[C@H]3CC[C@@]21C` [Ethinyl estradiol, ethinyl estradiol], in data set [1] (setting [11]), the “increase of AUC0–inf on co-administration with ziritaxestat” value is on record as 2.4 fold and the “increase of Cmax on co-administration with ziritaxestat” value is 2.8 fold. In addition, in data set [1] (setting [9]), the AUC(0-inf) turned out to be 2.02 ng·h/mL, the Cmax amounted to 0.122 ng/mL and the half-life is 1810 min. For the same molecule, the area under the curve AUC(0-inf) in data set [1] (setting [10]) was determined as 2.18 ng·h/mL. The same molecule came in with an area under the curve AUC(0-inf) in data set [1] (OC alone (day 1), n = 15, fed) of 0.967 ng·h/mL. Besides, in data set [1] (OC alone (day 1), n = 15), the Cmax stood at 0.047 ng/mL and the half-life is 1320 min.
Consider `CC(C)(C)NC(=O)N[C@H](C(=O)N1C[C@H]2[C@@H]([C@H]1C(=O)NC(CC1CCC1)C(=O)C(N)=O)C2(C)C)C(C)(C)C` (some centres unmarked) [boceprevir], for which, in data set [2] (strong CYP3A4 inhibition), the “increase in DRSP exposure on co-administration” value is recorded as 100%.
Regarding `O=c1c(O)c(-c2ccc(O)c(O)c2)oc2cc(O)cc(O)c12` [quercetin, Quercetin], the inhibition (as a rule, the change of the read-out against control, counted positive when it falls) at 0.5 µM in data set [3] (read-out: inhibition of SULT1E1) is 66%.
Turning to `C[C@@H](c1ncncc1F)[C@](O)(Cn1cncn1)c1ccc(F)cc1F` [voriconazole], the “increase of the systemic exposure of EE on co-administration” value in data set [2] (strong CYP3A4 inhibitor co-administered) is on record as 60%.
Regarding `CCc1nc2c(C)cc(N3CCN(CC(=O)N4CC(O)C4)CC3)cn2c1N(C)c1nc(-c2ccc(F)cc2)c(C#N)s1` [ziritaxestat], the concentration for half-maximal inhibition (IC50) (in general, the concentration that gives 50% inhibition) in data set [3] is less than 800 nM. Also, the “effect on EE glucuronidation in vivo (in words)” value in data set [4] is recorded as “potential weak inhibitory effect”. The “effect on EE sulfation in vivo (in words)” value in data set [5] is reported as “potent inhibitor of sulfation”. In addition, the “tolerability (in words)” value in data set [6] is recorded as “generally well tolerated”. Further, the “mode of CYP3A4 inhibition” value in data set [7] is “competitive and reversible”. For the same molecule, in data set [8], the “CYP3A4 induction and inhibition in vitro (in words)” value was “weak inducer and inhibitor”.
